This series in a line: Toxicity liver stage against HepG2, at 10uM. Further details: test concentration 10 uM, cell line HepG2-A16-CD81EGFP. The settings on record: human, HepG2-A16-CD81EGFP cells; read-out: INHIBITION
In kind it is cell-based. The method, boiled down:
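Uninfected HepG2-A16-CD81EGFP cells, 3 × 10^3 per well, 1536-well, plated on prespotted compound at 10 μM final, parasite-free screening media added to match infected plates; puromycin 10 μM positive, DMSO 0.5% negative; run in parallel with 48 h PbLuc assay at 37 °C, 5% CO2; viability by CellTiter-Glo luminescence, normalized to controls.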
Turning to `COc1cccc(OCCNCc2ccccc2)c1`, the cytotoxicity at 10 µM is 10.7%.

On to `COCCN1C(=O)CO[C@H]2CN(CCCc3ccccc3)C[C@H]21`, for which the cytotoxicity at 10 µM came out at 52.8%.

On to `CCC(C)[C@H](NC(=O)c1ccc(F)cc1-n1cnnn1)C(=O)OC` (some centres not stated), for which the cytotoxicity at 10 µM is 5.55%.

With `O=C1CSC(c2ccncc2)c2c(n(C3CCOCC3)[nH]c2=O)N1` (configuration not stated), the cytotoxicity at 10 µM is -19.4%.

Turning to `COc1ccc(-c2n[nH]c(C)c2CC(=O)N2CCOCC2)cc1`, the cytotoxicity at 10 µM is -14.2%.

As for `Cc1nnc(C2CCN(C(=O)c3ccc4nccnc4c3)CC2)s1`, the cytotoxicity at 10 µM was found to be 5.05%.

For `CCOC(=O)NCCC(O)c1ccoc1` (configuration not stated), the cytotoxicity at 10 µM is -10.5%.

Regarding `O=C(Cc1ccccc1Cl)Nc1cnn(C2CCOC2)c1` (configuration not stated), the cytotoxicity at 10 µM was 2.63%.

In the case of `CC(=O)N1CCC2(CCN(CC3CCCCC3)C2)CC1`, the cytotoxicity at 10 µM was determined as 2.05%.

Turning to `CN(C)CCN1C(=O)CCC12CCCN(C(=O)CC1CC1)CC2` (configuration not stated), the cytotoxicity at 10 µM was -1.48%.

As for `O=C(C1CCOC1)N1CCc2ncnc(NC3CCC3)c2CC1` (configuration not stated), the cytotoxicity at 10 µM was -151%.

For `N#Cc1cccc(CN2CCC3(CC(C(=O)NCC4CC4)=NO3)C2)c1` (configuration not stated), the cytotoxicity at 10 µM turned out to be 8.73%.

Take `CC(=O)N1CC[C@@H]2O[C@@H](COCC(=O)N3CCCC3)CC[C@@H]21`: the cytotoxicity at 10 µM was -7.73%.

Take `c1ccc(COC[C@H]2CC[C@H]3[C@H](CCN3Cc3ccco3)O2)nc1`: the cytotoxicity at 10 µM is -144%.

Consider `COc1ncccc1C(=O)N1CC[C@H]2C[C@H](c3ccncn3)O[C@@H]2C1`, for which the cytotoxicity at 10 µM was 9.4%.

For `COCCNCc1ccc(OCC(=O)NC(C)(C)C)cc1`, the cytotoxicity at 10 µM is -8.08%.

As for `COCC(=O)NC(Cc1cc(N(C)C)nc(C2CC2)n1)c1ccccc1` (configuration not stated), the cytotoxicity at 10 µM was found to be 3.03%.

With `COCC(=O)N[C@@H]1CN(Cc2ccc3c(c2)OCCO3)C[C@H]1O`, the cytotoxicity at 10 µM is -27.1%.

As for `Cc1ccc(C(=O)N2Cc3ccccc3OC3(CCOCC3)C2)cn1`, the cytotoxicity at 10 µM was -25.8%.

`Cc1nc2ccccn2c1CC(=O)N[C@@H]1CC[C@@H](N2CCOCC2)[C@@H]1O`: the cytotoxicity at 10 µM is -1.68%.

In the case of `Cc1nc(C2CCCN2C(=O)COc2ccccc2)ncc1C(N)=O` (configuration not stated), the cytotoxicity at 10 µM was -19.1%.

As to `Cc1cc(CCC(N)=O)cc(C2CCCN2Cc2cnc(C)nc2)n1` (configuration not stated), the cytotoxicity at 10 µM was -26.1%.

Consider `COc1ccccc1CN1CCC(c2nn(CCN)c3nccnc23)C1` (configuration not stated), for which the cytotoxicity at 10 µM is -32.7%.

`COc1ccc(CN(C)[C@@H]2CN(C(=O)c3cccnc3)C[C@H]2O)cc1`: the cytotoxicity at 10 µM stood at 10.9%.

Turning to `C=Cn1ncc(CN2C[C@@H]3CCCN3C[C@H]2Cc2ccccc2)c1C`, the cytotoxicity at 10 µM is -18.5%.

As to `CCc1cc(O)nc(C2CCCN2C(=O)c2cc(CC)on2)n1` (configuration not stated), the cytotoxicity at 10 µM was -12.6%.

In the case of `NC(=O)CN1CCCC1c1csc(Nc2cnccn2)n1` (configuration not stated), the cytotoxicity at 10 µM was -11.2%.

For `COc1cccc(SCCCn2cnc3c(N)ncnc32)c1`, the cytotoxicity at 10 µM turned out to be 11.7%.

With `Cn1c(C2CC2)nc2c1CCN(CC(=O)NC1CCCCNC1=O)C2` (configuration not stated), the cytotoxicity at 10 µM is 3.73%.

For `CCC(c1ccccc1)N1CCN(CCO)CC1` (configuration not stated), the cytotoxicity at 10 µM was -1.19%.

With `COCCN1CCN(CC2CCCCO2)CC1` (configuration not stated), the cytotoxicity at 10 µM stood at 6.29%.

Turning to `N#Cc1cccnc1NCc1cccnc1N1CCCCC1`, the cytotoxicity at 10 µM is -48.3%.

For `CCCC(=O)NCc1cccc(C(=O)OC)c1`, the cytotoxicity at 10 µM is 5.99%.

On to `O=C(NCCc1nnc[nH]1)Nc1cccc(SC(F)F)c1`, for which the cytotoxicity at 10 µM was -42.4%.

Regarding `Cc1nc(C)c(S(=O)(=O)NC(=O)c2sccc2C)s1`, the cytotoxicity at 10 µM was 0.25%.

As to `COCc1nc(CNc2cc(C)on2)cs1`, the cytotoxicity at 10 µM is 4.05%.

`CCOc1cccc(C(=O)N(CCC#N)Cc2ccccn2)c1`: the cytotoxicity at 10 µM amounted to 5.42%.

For the compound `CCC(CNC(=O)c1ccco1)N1CCc2ccccc2C1` (configuration not stated), the cytotoxicity at 10 µM was found to be 18.3%.

On to `CN(Cc1ccc(C#N)cc1)C(=O)c1ccnc(OC2CCC2)c1`, for which the cytotoxicity at 10 µM is 7.59%.

With `COc1cccc(C2CCCN2Cc2nnnn2C2CC2)c1` (configuration not stated), the cytotoxicity at 10 µM is 4.17%.

Turning to `CCNC(=O)N1CCC(NC(=O)NCCc2ccc(C)cc2C)C1` (configuration not stated), the cytotoxicity at 10 µM was -44.6%.

Turning to `Cc1ccc(OCC(C)NS(=O)(=O)N(C)C)cc1` (configuration not stated), the cytotoxicity at 10 µM stood at 8.81%.

For `CS(=O)(=O)NCCN(CCCO)C1CCc2ccccc21` (configuration not stated), the cytotoxicity at 10 µM turned out to be 3.09%.

With `COc1ccc(-c2noc(C(CC(C)C)N3CCCCC3=O)n2)cn1` (configuration not stated), the cytotoxicity at 10 µM is -54.2%.

In the case of `N#CCSCCCN1CCC(C(=O)N2CCCCCC2)CC1`, the cytotoxicity at 10 µM was determined as 5.37%.

Turning to `CC(C)n1cc(CN2CCCN(C(=O)c3ccc[nH]3)CC2)cn1`, the cytotoxicity at 10 µM is 3.59%.

Take `CCOC1CCC2(CCN(C(=O)c3c[nH]cn3)CC2)c2ccccc21` (configuration not stated): the cytotoxicity at 10 µM amounted to 7.5%.

As for `O=C(NCCc1cccc(F)c1)c1nc2c(s1)CCCN2C(=O)C1CC1`, the cytotoxicity at 10 µM was -91.4%.

With `Cc1noc([C@H]2CC[C@@H]3[C@@H](CCN3c3ncccn3)O2)n1`, the cytotoxicity at 10 µM worked out at 3.06%.

With `COC[C@@H]1CCC[C@@]12CN(C(=O)N1CCCC1)CCO2`, the cytotoxicity at 10 µM is -101%.

Regarding `c1cc(CN2CC[C@H]3O[C@@H](COCC4CCOCC4)CC[C@H]32)ccn1`, the cytotoxicity at 10 µM is -69.8%.

As to `CNC(=O)[C@@]12CCO[C@@H]1CCN(S(=O)(=O)c1ccccc1F)C2`, the cytotoxicity at 10 µM was -71.2%.

For the compound `COCCN1CCN(Cc2ccc(Cl)cc2)[C@H]2CS(=O)(=O)C[C@H]21`, the cytotoxicity at 10 µM is -4.01%.

Consider `CC(C)N1CCC(CC(=O)NC(C(=O)O)c2cc(F)ccc2F)CC1` (configuration not stated), for which the cytotoxicity at 10 µM is 1.18%.

In the case of `O=C(NCCO)c1coc(Cn2cnc3ccccc32)n1`, the cytotoxicity at 10 µM was -4.48%.

On to `Clc1cc(N2CCC(N3CCCC3)CC2)nc2[nH]ccc12`, for which the cytotoxicity at 10 µM was -0.77%.

Regarding `COc1ccc(-c2cn(CCn3c(C)cc(C)nc3=O)nn2)cn1`, the cytotoxicity at 10 µM was determined as 6.05%.

`CN(Cc1ccccc1)c1ncccc1CNC1CCSCC1`: the cytotoxicity at 10 µM is -2.84%.

On to `CN(Cc1csc(-c2cccs2)n1)CC(O)CO` (configuration not stated), for which the cytotoxicity at 10 µM was -0.712%.

For the compound `CC(C)Cc1noc(CN(C)C(=O)CCNC(=O)c2ccccc2F)n1`, the cytotoxicity at 10 µM is -9.22%.

Turning to `COc1ccc(-c2ccncc2)cc1CNC1CCCC1`, the cytotoxicity at 10 µM is -47.7%.

For `OC(CNc1nc(C2CCCC2)nc2c1CCNCC2)C(F)(F)F` (configuration not stated), the cytotoxicity at 10 µM is -4.78%.

Consider `C/C=C(\C)CN1C[C@@H](NC(=O)c2ccc(F)c(F)c2)C[C@H]1C(=O)NCC`, for which the cytotoxicity at 10 µM was 14%.

With `CCC[C@@H]1CN(C(=O)c2cc3ccccc3cc2O)C[C@H]1N(C)C`, the cytotoxicity at 10 µM was -10.2%.

Regarding `CCc1nnc(CNC(=O)CCN2CCN(c3cccc(C)c3)CC2)s1`, the cytotoxicity at 10 µM was -1.82%.

As to `CN1CCCC1CCn1ccnc1-c1nc(-c2ccccc2)no1` (configuration not stated), the cytotoxicity at 10 µM is -5.35%.

With `Cc1cc(-c2nn(C)c(Cl)c2CN2Cc3ccccc3C(O)C2)no1` (configuration not stated), the cytotoxicity at 10 µM stood at 4.1%.

Take `CCNC(=O)c1ccnc(NCC2COc3cc(OC)ccc3C2)c1` (configuration not stated): the cytotoxicity at 10 µM turned out to be 0.145%.

As for `CN1CCC(Oc2ccc(NC(=O)c3ccccc3Br)cc2)CC1`, the cytotoxicity at 10 µM is -15.6%.

Regarding `CCc1ccc(C2NCCc3cc4c(cc32)OCCO4)cc1` (configuration not stated), the cytotoxicity at 10 µM is -6.63%.

With `Cc1cncc(C2CCCN(C(=O)c3scnc3C)C2)n1` (configuration not stated), the cytotoxicity at 10 µM is -2.19%.

Consider `Cc1ccc(NC2CCN(C(=O)c3ccc(C)o3)CC2)nn1`, for which the cytotoxicity at 10 µM was -4.69%.

On to `Cc1ccc(C(=O)NCCCNc2ccc(C(F)(F)F)cn2)cc1`, for which the cytotoxicity at 10 µM is -2.34%.

As for `CCCOCC(=O)NS(=O)(=O)c1ccc2c(c1)OCCCO2`, the cytotoxicity at 10 µM is -5.67%.

As to `CC(C)CN(C)c1ccc(C(=O)N2CCCC2c2cnn(C)c2)cn1` (configuration not stated), the cytotoxicity at 10 µM was -6.95%.

`CC(NC(=O)NCCCO)c1ccc2c(c1)OCCO2` (configuration not stated): the cytotoxicity at 10 µM is -2.92%.

For `CN1CCOC(CNC(=O)CCCOc2ccccc2F)C1` (configuration not stated), the cytotoxicity at 10 µM was -3.15%.

Consider `CC(C)c1nnc2n1CCN(Cc1csc(CC(=O)N(C)C)n1)C2`, for which the cytotoxicity at 10 µM was -15.9%.

For the compound `Cc1nc(C)n(CC2CCCN2CCc2cccs2)n1` (configuration not stated), the cytotoxicity at 10 µM was -3.51%.

On to `CC(C)Oc1ncccc1CNC(=O)N1CCC1c1ccccc1` (configuration not stated), for which the cytotoxicity at 10 µM is -4.92%.

For the compound `CCCOc1ccc(CNC2CCCc3c2cnn3CC)cc1OC` (configuration not stated), the cytotoxicity at 10 µM is -10.8%.

Consider `CN(CCCNC(=O)N1CCCC1c1ccsc1)c1ccccn1` (configuration not stated), for which the cytotoxicity at 10 µM was -4.53%.

Take `c1cc(CN2CCCC(c3noc(C4CC4)n3)C2)no1` (configuration not stated): the cytotoxicity at 10 µM was -7.57%.

As for `CN(C(=O)CN1CCOC(Cn2cccn2)C1)c1nccs1` (configuration not stated), the cytotoxicity at 10 µM was -14.2%.

Consider `O=C(N[C@@H]1CN[C@H]2CCCO[C@H]21)c1cnccn1`, for which the cytotoxicity at 10 µM came to 6.38%.

For the compound `CCOc1cc2c(cc1CNC(Cc1cccs1)c1nccs1)OCO2` (configuration not stated), the cytotoxicity at 10 µM is 7.15%.

As for `CCNC(=O)[C@@H]1CCCN1[C@@H](C(=O)NC)C1CC1`, the cytotoxicity at 10 µM is -2.39%.

As to `CCN1C(=O)CCCC12CCCN(C(=O)c1ccncc1F)C2` (configuration not stated), the cytotoxicity at 10 µM is -3.27%.

Turning to `O=C(c1ccco1)N1CC2(CCNCC2)c2cc(Cl)ccc21`, the cytotoxicity at 10 µM turned out to be 0.199%.

Turning to `COc1cc2cc(C)c(SCCN3CCCCC3)nc2cc1OC`, the cytotoxicity at 10 µM is -0.883%.

As to `CCOCC1CN(CC2CC2)Cc2nn(C)cc21` (configuration not stated), the cytotoxicity at 10 µM is -76%.

Regarding `CC1Cc2cc(-c3cncn3CC(=O)NC(C)(C)C)ccc2N1C` (configuration not stated), the cytotoxicity at 10 µM is -40.5%.

`Cc1cccc(C(=O)N2CCC[C@]3(C[C@@H](OCC4CC4)CO3)C2)n1`: the cytotoxicity at 10 µM was -82.9%.

Consider `CS(=O)(=O)N[C@@H]1CCN(Cc2cccnc2)[C@H]1Cc1ccccc1`, for which the cytotoxicity at 10 µM is -74.5%.

Regarding `COCCN1CCC2(CC1)CN(C(=O)c1ccco1)CCO2`, the cytotoxicity at 10 µM is -1.27%.

Consider `CCC(CC)NC(=O)c1ncn2c1CN(CC)S(=O)(=O)c1ccccc1-2`, for which the cytotoxicity at 10 µM is -85.1%.

Consider `Nc1nc2cn(C3CCCC3)c(=O)c-2c[nH]1`, for which the cytotoxicity at 10 µM was -14.5%.

These data come from ChEMBL document CHEMBL4513216, “Probing the Open Global Health Chemical Diversity Library for Multistage-Active Starting Points for Next-Generation Antimalarials” (ACS Infect Dis, 2020).
